Activity calls are given as the source filed them. The calls are words filed in the database; no cut-off is given here.
Columns and labels:
Protein ENL = biological target: T1, Protein ENL (Homo sapiens, UniProt Q03111); assay: Inhibition of human His-ENL YEATS domain and biotinylated H3K9ac peptide interaction by AlphaScreen assay
T1 sequence (Q03111 whole entry): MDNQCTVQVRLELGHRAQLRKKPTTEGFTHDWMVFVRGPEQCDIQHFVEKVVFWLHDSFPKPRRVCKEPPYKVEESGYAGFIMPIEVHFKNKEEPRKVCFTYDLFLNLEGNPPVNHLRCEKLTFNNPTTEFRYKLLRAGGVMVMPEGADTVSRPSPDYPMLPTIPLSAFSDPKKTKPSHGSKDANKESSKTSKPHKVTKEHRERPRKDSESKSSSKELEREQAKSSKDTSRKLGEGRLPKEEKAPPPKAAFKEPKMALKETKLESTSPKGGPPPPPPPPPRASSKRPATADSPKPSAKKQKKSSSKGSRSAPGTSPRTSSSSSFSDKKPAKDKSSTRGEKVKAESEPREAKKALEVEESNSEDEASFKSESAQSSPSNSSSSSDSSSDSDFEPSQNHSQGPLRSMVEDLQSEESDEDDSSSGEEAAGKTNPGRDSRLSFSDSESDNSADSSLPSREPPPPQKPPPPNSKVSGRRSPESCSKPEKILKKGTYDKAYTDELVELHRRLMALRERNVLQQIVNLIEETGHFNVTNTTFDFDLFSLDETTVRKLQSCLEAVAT

Protein AF-9 = biological target: T2, Protein AF-9 (Homo sapiens, UniProt P42568); assay: Inhibition of human His-AF9 YEATS domain and biotinylated H3K9ac peptide interaction by AlphaScreen assay
T2 sequence (P42568 whole entry): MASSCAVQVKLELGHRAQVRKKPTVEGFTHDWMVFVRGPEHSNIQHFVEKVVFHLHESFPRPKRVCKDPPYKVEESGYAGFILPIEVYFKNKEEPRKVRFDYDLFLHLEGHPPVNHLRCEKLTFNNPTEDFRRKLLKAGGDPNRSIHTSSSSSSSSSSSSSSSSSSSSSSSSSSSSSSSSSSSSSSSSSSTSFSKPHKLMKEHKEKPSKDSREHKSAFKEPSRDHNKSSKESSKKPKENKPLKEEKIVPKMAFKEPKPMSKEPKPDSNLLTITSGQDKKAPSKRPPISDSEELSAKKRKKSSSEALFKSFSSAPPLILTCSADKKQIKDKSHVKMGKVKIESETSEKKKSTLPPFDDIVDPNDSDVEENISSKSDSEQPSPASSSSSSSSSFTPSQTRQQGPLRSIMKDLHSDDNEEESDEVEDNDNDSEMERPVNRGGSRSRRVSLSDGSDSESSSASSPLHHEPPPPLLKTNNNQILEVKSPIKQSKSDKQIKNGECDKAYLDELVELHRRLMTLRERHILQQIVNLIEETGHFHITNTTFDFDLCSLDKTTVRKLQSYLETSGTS

[1] = biological target: T3, YEATS domain-containing protein 4 (Homo sapiens, UniProt O95619); assay: Inhibition of human His-GAS41 YEATS domain and biotinylated H3K27ac peptide interaction by AlphaScreen assay
In short: (§1)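 His-tagged YEATS domains were expressed in E. coli Rosetta-2 (DE3) pLysS and purified on Ni-NTA. Partners were biotinylated peptide on streptavidin donor and Ni2+-chelate acceptor beads: AF9 30 nM with H3K9ac, GAS41 100 nM with H3K27ac, YEATS2 100 nM with H3K27cr. Peptides at 30 nM, buffer 50 mM HEPES pH 7.4, 100 mM NaCl, 0.1% BSA, 0.05% CHAPS. Thirteen-point 3-fold series from 54 μM to 0.1 nM, 4–6 replicates, signal normalised to no-compound control, four-parameter fit.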

[2] = biological target: T4, YEATS domain-containing protein 2 (Homo sapiens, UniProt Q9ULM3); assay: Inhibition of human His-YEATS2 YEATS domain and biotinylated […] peptide interaction by AlphaScreen assay; in short: as §1
T4 sequence (Q9ULM3 whole entry): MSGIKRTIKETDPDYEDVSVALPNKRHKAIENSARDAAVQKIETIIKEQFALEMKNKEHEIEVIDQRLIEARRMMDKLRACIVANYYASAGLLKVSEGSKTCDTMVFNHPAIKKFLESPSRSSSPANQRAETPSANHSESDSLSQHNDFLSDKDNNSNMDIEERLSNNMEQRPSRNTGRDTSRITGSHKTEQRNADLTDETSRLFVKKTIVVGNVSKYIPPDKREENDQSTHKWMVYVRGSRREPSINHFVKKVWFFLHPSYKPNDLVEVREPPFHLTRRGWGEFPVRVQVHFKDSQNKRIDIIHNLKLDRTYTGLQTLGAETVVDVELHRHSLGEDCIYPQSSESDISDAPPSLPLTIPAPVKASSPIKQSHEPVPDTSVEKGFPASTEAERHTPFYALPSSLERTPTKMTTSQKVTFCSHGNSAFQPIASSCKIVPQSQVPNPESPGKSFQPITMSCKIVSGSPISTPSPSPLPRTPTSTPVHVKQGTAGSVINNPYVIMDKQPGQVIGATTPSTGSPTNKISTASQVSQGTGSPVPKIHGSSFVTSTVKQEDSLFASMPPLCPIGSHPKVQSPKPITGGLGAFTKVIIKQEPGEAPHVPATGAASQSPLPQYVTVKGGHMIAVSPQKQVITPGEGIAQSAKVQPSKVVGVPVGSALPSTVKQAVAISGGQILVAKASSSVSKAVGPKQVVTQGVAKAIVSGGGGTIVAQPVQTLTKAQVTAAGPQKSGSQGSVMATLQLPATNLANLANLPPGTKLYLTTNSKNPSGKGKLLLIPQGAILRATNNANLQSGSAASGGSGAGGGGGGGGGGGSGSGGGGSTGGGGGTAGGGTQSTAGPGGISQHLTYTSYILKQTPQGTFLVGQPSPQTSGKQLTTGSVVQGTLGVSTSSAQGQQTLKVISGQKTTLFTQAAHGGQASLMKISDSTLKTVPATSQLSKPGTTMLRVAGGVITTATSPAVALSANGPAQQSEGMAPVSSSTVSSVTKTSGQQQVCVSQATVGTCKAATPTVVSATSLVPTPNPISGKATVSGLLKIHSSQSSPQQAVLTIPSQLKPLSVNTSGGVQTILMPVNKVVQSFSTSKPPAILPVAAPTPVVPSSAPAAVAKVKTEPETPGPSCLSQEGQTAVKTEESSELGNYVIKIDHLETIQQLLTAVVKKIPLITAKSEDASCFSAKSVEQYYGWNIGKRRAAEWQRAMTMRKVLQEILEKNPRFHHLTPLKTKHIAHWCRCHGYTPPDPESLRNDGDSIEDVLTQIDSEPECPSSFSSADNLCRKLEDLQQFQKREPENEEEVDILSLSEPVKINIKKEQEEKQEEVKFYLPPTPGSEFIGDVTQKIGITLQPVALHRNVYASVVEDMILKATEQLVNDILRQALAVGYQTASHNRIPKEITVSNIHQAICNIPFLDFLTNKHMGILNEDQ

[3] = biological target: T5, Protein ENL (Homo sapiens) (UniProt Q03111); assay: Inhibition of human His-ENL YEATS domain and biotinylated H3K9ac peptide interaction at 5 uM by AlphaScreen assay
T5 sequence (whole entry): T1 sequence (Q03111 whole entry)

[4] = biological target: T6, Protein AF-9 (Homo sapiens) (UniProt P42568); assay: Inhibition of human His-AF9 YEATS domain and biotinylated H3K9ac peptide interaction at 20 uM by AlphaScreen assay
T6 sequence (whole entry): T2 sequence (P42568 whole entry)

[5] = biological target: T3, YEATS domain-containing protein 4; assay: Inhibition of human His-GAS41 YEATS domain and biotinylated H3K27ac peptide interaction at 20 uM by AlphaScreen assay
[6] = biological target: T7, YEATS domain-containing protein 2 (Homo sapiens) (UniProt Q9ULM3); assay: Inhibition of human His-YEATS2 YEATS domain and biotinylated […] peptide interaction at 20 uM by AlphaScreen assay
T7 sequence (whole entry): T4 sequence (Q9ULM3 whole entry)

Homo sapiens = species: Homo sapiens; assay: Selectivity ratio of IC50 for human His-AF9 YEATS domain to IC50 for human His-ENL YEATS domain
U2OS = assay: Growth inhibition of ENL-independent human U2OS cells at 50 uM incubated for 3 days by CellTiter-Glo luminescent cell viability assay relative to control; format: functional, cell-based; details: time 3.0 day
In short: (§2)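 MOLM13 and MV4;11 were grown in RPMI-1640 + 10% FBS, U2OS in DMEM + 10% FBS. Treatment with DMSO or compound for 3 days. Viability read by CellTiter-Glo luminescence and expressed as % of DMSO-treated cells. Mean ± SEM, n = 3.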

MOLM-13 [7] = assay: Growth inhibition of human MOLM13 cells at 5 uM incubated for 3 days by CellTiter-Glo luminescent cell viability assay relative to control; format: functional; details: MOLM-13, 72 h, time 3 day, read-out: GI; in short: as §2
MOLM-13 [8] = assay: Growth inhibition of human MOLM13 cells at 10 uM incubated for 3 days by CellTiter-Glo luminescent cell viability assay relative to control; format: functional; details: MOLM-13, 72 h, time 3 day, read-out: GI; in short: as §2
MV4-11 = assay: Growth inhibition of human MV4-11 cells at 2.5 to 50 uM incubated for 3 days by CellTiter-Glo luminescent cell viability assay relative to control; format: functional, cell-based; details: dose 2.5-50 µM, time 3.0 day; in short: as §2
[9] = biological target: T5, Protein ENL (Homo sapiens); assay: Stabilization of ENL in human MV4-11 cells assessed as inhibition of high temperature-induced ENL protein degradation at 20 uM incubated for 5 hrs by cellular thermal shift assay; format: cell-based
In short: (§3)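 Cells (MOLM13, MV4;11 or HeLa) were treated with 20 μM compound or DMSO for 5 h, washed with PBS and resuspended in PBS with protease inhibitors, about 3 million cells per aliquot. Aliquots were heated 3 min at the indicated temperatures, then held 2 min at room temperature. Lysis was by NP40/glycerol/DTT buffer and three freeze-thaw cycles, followed by a 13,000 rpm spin at 4 °C. Soluble ENL, GAS41 or AF9 in supernatants was measured by western blot with β-actin loading control.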

[10] = biological target: T5, Protein ENL (Homo sapiens); assay: Stabilization of ENL in human MOLM13 cells assessed as inhibition of high temperature-induced ENL protein degradation at 20 uM incubated for 5 hrs by cellular thermal shift assay; format: cell-based; details: MOLM-13; in short: as §3
[11] = biological target: T5, Protein ENL (Homo sapiens); assay: Stabilization of ENL in human HeLa cells assessed as inhibition of high temperature-induced ENL protein degradation at 20 uM incubated for 5 hrs by cellular thermal shift assay; format: cell-based; in short: as §3
[12] = biological target: T6, Protein AF-9 (Homo sapiens); assay: Stabilization of AF9 in human HeLa cells assessed as inhibition of high temperature-induced AF9 protein degradation at 20 uM incubated for 5 hrs by cellular thermal shift assay; format: cell-based; in short: as §3
MOLM-13 [13] = assay: Growth inhibition of human MOLM-13 cells incubated for 6 days by CellTiter-Glo luminescent cell viability assay; details: MOLM-13, 144 h
MOLM-13 [14] = assay: Growth inhibition of human MOLM13 cells incubated for 6 days in presence of JQ1 by CellTiter-Glo luminescent cell viability assay; details: MOLM-13, 144 h
[15] = biological target: YEATS domain-containing protein 4 (GAS41) (Homo sapiens) (UniProt O95619); assay: Stabilization of GAS41 in human MV4-11 cells assessed as inhibition of high temperature-induced GAS41 protein degradation at 20 uM incubated for 5 hrs by cellular thermal shift assay
[16] = biological target: YEATS domain-containing protein 4 (GAS41) (Homo sapiens) (UniProt O95619); assay: Stabilization of GAS41 in human MOLM13 cells assessed as inhibition of high temperature-induced GAS41 protein degradation at 20 uM incubated for 5 hrs by cellular thermal shift assay; details: MOLM-13

T3 sequence (O95619 whole entry, the tested form may be a part): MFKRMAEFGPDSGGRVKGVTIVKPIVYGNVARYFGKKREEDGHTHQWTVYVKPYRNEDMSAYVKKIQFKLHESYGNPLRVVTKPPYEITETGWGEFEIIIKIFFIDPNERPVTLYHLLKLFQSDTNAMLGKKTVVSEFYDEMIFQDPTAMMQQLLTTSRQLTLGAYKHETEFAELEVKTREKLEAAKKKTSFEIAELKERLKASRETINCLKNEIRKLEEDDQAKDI
YEATS domain-containing protein 4 (GAS41) (Homo sapiens), sequence (O95619 whole entry, looked up, the tested form may be a part): as the sequence (O95619 whole entry, the tested form may be a part) above

| Structure (SMILES) | IC50 (Protein ENL) | IC50 [1] | IC50 [2] | inhibition [4] | inhibition [5] | inhibition [6] | also measured |
| --- | --- | --- | --- | --- | --- | --- | --- |
| CSc1ccc(CNC(=O)c2ccc3nncn3c2)cc1 | 230 nM | > 54 µM | > 54 µM | Active | Active | Active | IC50 (Protein AF-9): 1.85 µM; inhibition [3]: Active; Ratio (Homo sapiens): 4 |
| CC(C)c1cnc(NCc2ccc(CNC(=O)c3ccc4nncn4c3)cc2)nc1 | > 1000 nM | – | – | – | – | – | – |
| Cc1cc2ncc(C(=O)NCc3ccc(CN4CCC4)cc3)cn2n1 | > 5000 nM | – | – | – | – | – | – |
| O=C(NCc1ccc(CNc2nc(F)ccc2F)cc1)c1ccc2nncn2c1 | > 2000 nM | – | – | – | – | – | – |
| O=C(NCc1ccc(CN2CCC2)cc1)c1ccc2nncn2c1 | – | > 54 µM | 18.5 µM | Active | Active | Active | – |
| O=C(NCc1ccc(CNc2ccc(F)cn2)cc1)c1ccc2nncn2c1 | > 5000 nM | – | – | – | – | – | – |
| CN(C)Cc1ccc(CNC(=O)c2ccc3nncn3c2)cc1 | 621 nM | > 54 µM | > 54 µM | Active | Active | Active | growth inhibition (GI) (U2OS): inactive; IC50 (Protein AF-9): 4.93 µM; inhibition [3]: Active; inhibition of growth at 5 µM (MOLM-13 [7]): 40%; inhibition of growth at 10 µM (MOLM-13 [8]): 80%; growth inhibition (GI) (MV4-11): Active; Activity [9]: Active; Activity [10]: Active; Activity [11]: Active; Activity [12]: inactive; GI50 (MOLM-13 [13]): 3.64 µM; GI50 (MOLM-13 [14]): 1340 nM; Activity [15]: inactive; Activity [16]: inactive |
| O=C(NCc1ccc(CN2CCC2)cc1)c1ccc2ncnn2c1 | > 5000 nM | – | – | – | – | – | – |
| CC1CCN1Cc1ccc(CNC(=O)c2ccc3nncn3c2)cc1 (stereo not given) | 185 nM | – | – | – | – | – | – |

From ChEMBL document CHEMBL4808215, “Discovery of Selective Small-Molecule Inhibitors for the ENL YEATS Domain” (J Med Chem, 2021)
